# Test results: ChEMBL document CHEMBL1155063 (Bioorg Med Chem, 2008)
# Active and inactive are the calls of the source. The calls are words filed in the database; no cut-off is given here.
# Columns and labels:
# UACC-62 = test: Cytotoxicity against human UACC62 cells at 10 uM after 48 hrs by MTT assay; type: functional; conditions: UACC-62, 48 h, values are per cent of control
# Method in brief: (§1)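 Single-dose screen in the NCI 60-cell-line panel, run according to the Developmental Therapeutics Program protocol (one-dose mean graph). The result is the growth percentage of treated cells relative to untreated control cells.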
# Hs-578T = test: Cytotoxicity against human HS578T cells at 10 uM after 48 hrs by MTT assay; type: functional; conditions: values are per cent of control
# Method in brief: (§2)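 Single-dose screen on the NCI 60-cell-line panel, run to the Developmental Therapeutics Program protocol (one-dose mean graph). Each value is the growth percentage of treated cells against untreated control cells.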
# EKVX = test: Cytotoxicity against human EKVX cells at 10 uM after 48 hrs by MTT assay; type: functional; method in brief: as §2
# NCI-H522 = test: Growth percent of human NCI-H522 cells at 10 uM after 48 hrs by MTT assay; conditions: NCI-H522, 48 h
# MOLT-4 = test: Cytotoxicity against human MOLT4 cells at 10 uM after 48 hrs by MTT assay; type: functional; conditions: MOLT-4, 48 h; method in brief: as §2
# A498 = test: Cytotoxicity against human A498 cells at 10 uM after 48 hrs by MTT assay; type: functional; conditions: A498, 48 h; method in brief: as §2
# SW-620 = test: Cytotoxicity against human SW620 cells at 10 uM after 48 hrs by MTT assay; type: functional; conditions: SW-620, 48 h, values are per cent of control; method in brief: as §1
# NCI-H322M = test: Cytotoxicity against human NCI-H322M cells at 10 uM after 48 hrs by MTT assay; type: functional; method in brief: as §2
# [1] = Cytotoxicity against human TERT immortalized BJ1 cells at 1 uM after 48 hrs by MTT assay relative to control; type: cell-based, BJ
# Method in brief: (§3)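 hTERT-immortalized BJ1 fibroblasts were grown in DMEM with 10% FCS, 1 mM pyruvate and 4 mM […]. Cells (about 2 × 10^3 per well) were seeded and held 24 h at 37 °C. Compounds were freshly dissolved in DMSO, diluted into medium and left on the cells 48 h. MTT was added for 4 h, then SDS/DMF lysis buffer for 16 h. Absorbance was read at 550 nm and expressed relative to untreated cells (100%).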
# CCRF-CEM = test: Cytotoxicity against human CCRF-CEM cells at 10 uM after 48 hrs by MTT assay; type: functional; method in brief: as §2
# DU-145 = test: Cytotoxicity against human DU145 cells at 10 uM after 48 hrs by MTT assay; type: functional; conditions: DU-145, 48 h, values are per cent of control; method in brief: as §2
# PC-3 = test: Cytotoxicity against human PC3 cells at 10 uM after 48 hrs by MTT assay; type: functional; conditions: PC-3, 48 h, values are per cent of control; method in brief: as §2
# HOP-92 = test: Cytotoxicity against human HOP92 cells at 10 uM after 48 hrs by MTT assay; type: functional; conditions: HOP-92, 48 h; method in brief: as §2
# OVCAR-5 = test: Cytotoxicity against human OVCAR5 cells at 10 uM after 48 hrs by MTT assay; type: functional; conditions: OVCAR-5, 48 h; method in brief: as §2
# [2] = Cytotoxicity against human TERT immortalized BJ1 cells at 10 uM after 48 hrs by MTT assay relative to control; type: cell-based, BJ; method in brief: as §3
# MDA-MB-435 = test: Cytotoxicity against human MDA-MB-435 cells at 10 uM after 48 hrs by MTT assay; type: functional; conditions: MDA-MB-435, 48 h; method in brief: as §2
# SNB-75 = test: Cytotoxicity against human SNB75 cells at 10 uM after 48 hrs by MTT assay; type: functional; conditions: SNB-75, 48 h, values are per cent of control; method in brief: as §1
# [3] = target: T1, Telomerase reverse transcriptase (Homo sapiens, UniProt O14746); test: Effect on human TERT expressed in BJ1 cells at 10 uM after 24 hrs by SEAP assay relative to control; conditions: BJ
# [4] = target: T1, Telomerase reverse transcriptase; test: Effect on human TERT expressed in BJ1 cells at 100 uM after 24 hrs by SEAP assay relative to control; conditions: BJ
# UO-31 = test: Cytotoxicity against human UO31 cells at 10 uM after 48 hrs by MTT assay; type: functional; conditions: UO-31, 48 h, values are per cent of control; method in brief: as §1
# SF-295 = test: Cytotoxicity against human SF295 cells at 10 uM after 48 hrs by MTT assay; type: functional; conditions: SF-295, 48 h, values are per cent of control; method in brief: as §2
# HOP-62 = test: Cytotoxicity against human HOP62 cells at 10 uM after 48 hrs by MTT assay; type: functional; conditions: HOP-62, 48 h; method in brief: as §2
# M14 = test: Cytotoxicity against human M14 cells at 10 uM after 48 hrs by MTT assay; type: functional; conditions: M14, 48 h, values are per cent of control; method in brief: as §2
# NCI/ADR-RES = test: Cytotoxicity against human NCI/ADR-RES cells at 10 uM after 48 hrs by MTT assay; type: functional; method in brief: as §2
# MDA-MB-231 = test: Cytotoxicity against human MDA-MB-231/ATCC cells at 10 uM after 48 hrs by MTT assay; type: functional; conditions: MDA-MB-231, 48 h; method in brief: as §2
# HL-60 = test: Cytotoxicity against human HL60 cells at 10 uM after 48 hrs by MTT assay; type: functional; conditions: HL-60, 48 h; method in brief: as §2
# 786-0 = test: Cytotoxicity against human 786-0 cells at 10 uM after 48 hrs by MTT assay; type: functional; conditions: 786-0, 48 h; method in brief: as §2
# SK-MEL-28 = test: Cytotoxicity against human SK-MEL-28 cells at 10 uM after 48 hrs by MTT assay; type: functional; conditions: SK-MEL-28, 48 h, values are per cent of control; method in brief: as §2
# NCI-H460 = test: Growth percent of human NCI-H460 cells at 10 uM after 48 hrs by MTT assay; conditions: NCI-H460, 48 h
# UACC-257 = test: Cytotoxicity against human UACC257 cells at 10 uM after 48 hrs by MTT assay; type: functional; conditions: UACC-257, 48 h, values are per cent of control; method in brief: as §1
# [5] = Cytotoxicity against human CAK1-1 cells at 10 uM after 48 hrs by MTT assay; type: functional; conditions: CAK1-1, 48 h; method in brief: as §2
# [6] = target: T1, Telomerase reverse transcriptase; test: Effect on human TERT expressed in H1299 cells at 1 uM after 24 hrs by SEAP assay relative to control
# [7] = Cell viability of human H1299 cells at 1 uM after 48 hrs by MTT assay relative to control; conditions: NCI-H1299, 48 h
# T47D = test: Cytotoxicity against human T47D cells at 10 uM after 48 hrs by MTT assay; type: functional; method in brief: as §1
# [8] = target: T1, Telomerase reverse transcriptase; test: Inhibition of telomerase in human H1299 cells at 1 to 20 uM by TRAP assay; type: cell-based
# Method in brief: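 Modified TRAP assay using 2 µg total lysate from H1299 lung cancer cells as the telomerase source. Compounds were tested at 1, 5, 10 and 20 µM. Products were resolved on 10% polyacrylamide gels and stained with SYBR Green. A Taq-polymerase internal control was included, along with positive and negative controls.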
# T1 sequence (O14746 whole entry): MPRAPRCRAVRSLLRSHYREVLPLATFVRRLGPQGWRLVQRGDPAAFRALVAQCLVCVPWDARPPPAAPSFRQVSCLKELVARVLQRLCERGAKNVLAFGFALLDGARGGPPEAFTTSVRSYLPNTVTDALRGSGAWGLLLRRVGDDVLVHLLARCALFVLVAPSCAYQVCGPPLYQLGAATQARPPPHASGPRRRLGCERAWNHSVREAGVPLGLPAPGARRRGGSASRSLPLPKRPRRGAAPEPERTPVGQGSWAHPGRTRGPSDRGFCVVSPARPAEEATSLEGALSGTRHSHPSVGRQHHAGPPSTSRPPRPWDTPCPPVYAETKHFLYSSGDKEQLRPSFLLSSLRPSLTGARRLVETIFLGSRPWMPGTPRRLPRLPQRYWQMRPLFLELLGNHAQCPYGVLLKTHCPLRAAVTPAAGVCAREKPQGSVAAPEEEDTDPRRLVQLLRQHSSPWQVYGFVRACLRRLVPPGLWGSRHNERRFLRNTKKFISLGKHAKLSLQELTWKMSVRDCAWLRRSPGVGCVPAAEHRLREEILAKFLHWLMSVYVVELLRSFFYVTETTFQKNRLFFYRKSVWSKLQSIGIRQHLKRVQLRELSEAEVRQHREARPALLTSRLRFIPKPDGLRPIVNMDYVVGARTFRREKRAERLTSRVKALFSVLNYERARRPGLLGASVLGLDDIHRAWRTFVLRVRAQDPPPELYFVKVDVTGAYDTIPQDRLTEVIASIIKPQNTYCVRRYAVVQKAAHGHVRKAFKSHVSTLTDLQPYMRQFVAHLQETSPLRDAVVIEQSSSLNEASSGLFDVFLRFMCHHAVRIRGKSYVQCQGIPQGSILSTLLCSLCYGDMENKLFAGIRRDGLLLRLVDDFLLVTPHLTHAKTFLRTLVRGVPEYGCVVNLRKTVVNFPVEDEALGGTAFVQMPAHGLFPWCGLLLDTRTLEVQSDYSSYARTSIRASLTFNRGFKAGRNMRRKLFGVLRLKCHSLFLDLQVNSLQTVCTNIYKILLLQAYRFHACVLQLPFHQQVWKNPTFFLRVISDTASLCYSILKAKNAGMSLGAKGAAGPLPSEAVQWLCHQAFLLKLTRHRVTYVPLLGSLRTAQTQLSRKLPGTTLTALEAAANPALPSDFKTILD
Structure (SMILES),"growth, % of control at 10 µM (UACC-62) [%]","growth, % of control at 10 µM (Hs-578T) [%]",growth percent at 10 µM (EKVX) [%],growth percent at 10 µM (NCI-H522) [%],growth percent at 10 µM (MOLT-4) [%],growth percent at 10 µM (A498) [%],"growth, % of control at 10 µM (SW-620) [%]",growth percent at 10 µM (NCI-H322M) [%],"viability at 48 h, 1 µM [1] [%]",growth percent at 10 µM (CCRF-CEM) [%],"growth, % of control at 10 µM (DU-145) [%]","growth, % of control at 10 µM (PC-3) [%]",growth percent at 10 µM (HOP-92) [%],growth percent at 10 µM (OVCAR-5) [%],"viability at 48 h, 10 µM [2] [%]",growth percent at 10 µM (MDA-MB-435) [%],"growth, % of control at 10 µM (SNB-75) [%]","growth, % of control at 10 µM (UO-31) [%]","growth, % of control at 10 µM (SF-295) [%]",growth percent at 10 µM (HOP-62) [%],other results
CC(=O)Nc1ccc2c(c1)C(=O)c1cc(NC(C)=O)ccc1C2=O,101,133,95.3,93.6,97,116,103,97.5,106,99.8,117,103,101,102,91,109,107,96.4,103,111,"residual activity [3]: 117%; residual activity [4]: 117%; growth, % of control at 10 µM (M14): 105%; growth percent at 10 µM (NCI/ADR-RES): 114%; growth percent at 10 µM (MDA-MB-231): 104%; growth percent at 10 µM (HL-60): 38.7%; growth percent at 10 µM (786-0): 97.7%; growth, % of control at 10 µM (SK-MEL-28): 118%; growth percent at 10 µM (NCI-H460): 109%; growth, % of control at 10 µM (UACC-257): 27%; growth percent at 10 µM [5]: 105%; residual activity [6]: 97%; cell viability at 1 µM [7]: 117%; growth percent at 10 µM (T47D): 96.2%"
O=C(CCN1CCCC1)Nc1ccc2c(c1)C(=O)c1cc(NC(=O)CCN3CCCC3)ccc1C2=O,42.7,5.26,58.7,29.2,23,-0.91,20,45.8,82,3.74,29.5,21.7,7.04,18.8,68,68.8,77.5,5.27,48.6,18.8,"Activity [8]: Active; residual activity [3]: 67%; residual activity [4]: 109%; growth, % of control at 10 µM (M14): 53.9%; growth percent at 10 µM (NCI/ADR-RES): 80.6%; growth percent at 10 µM (MDA-MB-231): 30.5%; growth percent at 10 µM (HL-60): 85.8%; growth percent at 10 µM (786-0): 40.5%; growth, % of control at 10 µM (SK-MEL-28): 15%; growth percent at 10 µM (NCI-H460): 25.5%; growth, % of control at 10 µM (UACC-257): -17.9%; growth percent at 10 µM [5]: 55.5%; residual activity [6]: 73%; cell viability at 1 µM [7]: 87%; growth percent at 10 µM (T47D): 59%"
CN(C)CC(=O)Nc1ccc2c(c1)C(=O)c1cc(NC(=O)CN(C)C)ccc1C2=O,22.3,-6.11,102,61.8,29.1,-6.39,23.4,32.4,96,-13.2,78.7,59,56.1,73.2,45,68.4,76.1,-82.5,-83.5,29,"residual activity [3]: 44%; residual activity [4]: 3%; growth, % of control at 10 µM (M14): 75%; growth percent at 10 µM (NCI/ADR-RES): 47.8%; growth percent at 10 µM (MDA-MB-231): 4.49%; growth percent at 10 µM (HL-60): -65%; growth percent at 10 µM (786-0): 68.6%; growth, % of control at 10 µM (SK-MEL-28): 32.1%; growth percent at 10 µM (NCI-H460): 5.01%; growth, % of control at 10 µM (UACC-257): -1.84%; growth percent at 10 µM [5]: 59.3%; residual activity [6]: 87%; cell viability at 1 µM [7]: 92%; growth percent at 10 µM (T47D): 24.6%"
O=C1c2ccc(NC(=O)C3CC3)cc2C(=O)c2cc(NC(=O)C3CC3)ccc21,81,119,94.3,89.4,94.3,92.3,105,106,60,90.7,98.8,107,86.2,112,44,97.3,89.2,95.5,86.6,91.6,"growth, % of control at 10 µM (M14): 98.9%; growth percent at 10 µM (NCI/ADR-RES): 90.8%; growth percent at 10 µM (MDA-MB-231): 97%; growth percent at 10 µM (HL-60): 62.5%; growth percent at 10 µM (786-0): 94.9%; growth, % of control at 10 µM (SK-MEL-28): 109%; growth percent at 10 µM (NCI-H460): 89%; growth, % of control at 10 µM (UACC-257): 108%; growth percent at 10 µM [5]: 88.4%; residual activity [6]: 80%; cell viability at 1 µM [7]: 46%; growth percent at 10 µM (T47D): 79.8%"
CCN(CC)CCC(=O)Nc1ccc2c(c1)C(=O)c1cc(NC(=O)CCN(CC)CC)ccc1C2=O,44.5,-23.8,60,28,5.42,-38.8,16.9,44.8,103,-6.02,10.2,13.6,9.7,33.6,55,71.1,46.6,-31.5,-19.9,11.7,"Activity [8]: Active; residual activity [3]: 49%; residual activity [4]: 37%; growth, % of control at 10 µM (M14): 62.8%; growth percent at 10 µM (NCI/ADR-RES): 59.5%; growth percent at 10 µM (MDA-MB-231): 31.3%; growth percent at 10 µM (HL-60): 14%; growth percent at 10 µM (786-0): 24.7%; growth, % of control at 10 µM (SK-MEL-28): 2.56%; growth percent at 10 µM (NCI-H460): 9.5%; growth, % of control at 10 µM (UACC-257): -14.5%; growth percent at 10 µM [5]: 3.27%; residual activity [6]: 76%; cell viability at 1 µM [7]: 106%; growth percent at 10 µM (T47D): 68.6%"
